Measurements reported in ChEMBL document CHEMBL1649125, “Efficacy of the novel diamidine compound 2,5-Bis(4-amidinophenyl)- furan-bis-O-Methlylamidoxime (Pafuramidine, DB289) against Trypanosoma brucei rhodesiense infection in vervet monkeys after oral administration” (2009).
The source made the active and inactive calls. No cut-off for these calls is given here.

Experiments:
[1] = test system: Trypanosoma brucei rhodesiense; assay: Antitrypanosomal activity against Trypanosoma brucei rhodesiense infected in vervet monkey 520 assessed as time to detect CSF parasitosis at 10 mg/kg, po administered on day 28 post infection for 10 days measured after 14 to 21 days by microscopy; format: functional
In short: (§1)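 Trypanosomes and white cells in free-flowing CSF were counted by hemocytometer. Negative CSF was centrifuged and re-examined. Samples still negative were inoculated at 0.2 ml intraperitoneally into two mice each. Drug was given once daily by oral gavage: 5 days from day 7 p.i., or 10 days from day 28 p.i.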

[2] = test system: Trypanosoma brucei rhodesiense; assay: Antitrypanosomal activity against Trypanosoma brucei rhodesiense infected in vervet monkey 482 assessed as time to detect parasitemia in wet films of blood at 3 mg/kg, po administered on day 7 post infection for 5 days by hematocrit centrifugation technique; format: functional
In short: (§2)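 Parasitemia was monitored from 3 days p.i. in ear-prick or inguinal venous blood. Methods were wet-film microscopy (detection limit 10^5 trypanosomes/ml) and hematocrit centrifugation technique (detection limit 10^3 trypanosomes/ml). Drug was given once daily by oral gavage: 5 days from day 7 p.i., or 10 days from day 28 p.i.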

[3] = test system: Trypanosoma brucei rhodesiense; assay: Antitrypanosomal activity against Trypanosoma brucei rhodesiense infected in vervet monkey 463 assessed as time to detect CSF parasitosis at 1 mg/kg, po administered on day 7 post infection for 5 days measured after 7 to 14 days; format: functional, organism-based; set-up: dose 1 mg/kg; in short: as §1
[4] = test system: Trypanosoma brucei rhodesiense; assay: Antitrypanosomal activity against Trypanosoma brucei rhodesiense infected in vervet monkey assessed as change in packed cell volume at 3 mg/kg, po administered on day 7 post infection for 5 days; format: functional
In short: (§3)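 Vervet monkeys, three per group, were infected intravenously with T. b. rhodesiense KETRI 2537. From day 7 p.i., a drug suspension was given by oral gavage once daily for 5 consecutive days. Packed cell volume was expressed as % change from the group's mean preinfection value. PCV was read at day 0 p.t., day 28 p.t. and endpoint, with follow-up to 180 days p.t.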

[5] = test system: Trypanosoma brucei rhodesiense; assay: Antitrypanosomal activity against Trypanosoma brucei rhodesiense infected in vervet monkey assessed as body weight change at 10 mg/kg, po administered on day 28 post infection for 10 days measured on day 28 post treatment; format: functional
In short: (§4)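 Body weight change is given as percent of the mean preinfection weight (n=3 per group). It was recorded at day 0 p.t., day 28 p.t. and end point. Oral gavage was once daily: 5 days from day 7 p.i., or 10 days from day 28 p.i.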

[6] = test system: Trypanosoma brucei rhodesiense; assay: Antitrypanosomal activity against Trypanosoma brucei rhodesiense infected in vervet monkey assessed as body weight change at 10 mg/kg, po administered on day 14 post infection for 5 days; format: functional
[7] = test system: Trypanosoma brucei rhodesiense; assay: Antitrypanosomal activity against Trypanosoma brucei rhodesiense infected in vervet monkey 490 assessed as time to detect CSF parasitosis at 10 mg/kg, po administered on day 28 post infection for 10 days measured after 14 to 21 days by microscopy; format: functional; in short: as §1
[8] = test system: Trypanosoma brucei rhodesiense; assay: Antitrypanosomal activity against Trypanosoma brucei rhodesiense infected in vervet monkey assessed as body weight change at 10 mg/kg, po administered on day 7 post infection for 5 days measured on day 28 post treatment; format: functional; in short: as §4
[9] = test system: Trypanosoma brucei rhodesiense; assay: Antitrypanosomal activity against Trypanosoma brucei rhodesiense infected in vervet monkey assessed as change in packed cell volume at 1 mg/kg, po administered on day 7 post infection for 5 days; format: functional
In short: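 Packed cell volume change is given as percent of the mean preinfection PCV in 3 monkeys. It was recorded at day 0 p.t., day 28 p.t. and end point, after 5 daily oral gavage doses starting day 7 p.i.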

[10] = test system: Trypanosoma brucei rhodesiense; assay: Antitrypanosomal activity against Trypanosoma brucei rhodesiense infected in vervet monkey 454 assessed as cure from infection at 10 mg/kg, po administered on day 7 post infection for 5 days; format: functional, organism-based; set-up: dose 10 mg/kg
In short: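 Vervet monkeys (n=3 per group), infected with T. b. rhodesiense KETRI 2537. Dosed by oral gavage with a suspension once daily for 5 consecutive days from day 7 p.i. Cure meant no trypanosomes over 180 days p.t. in blood (wet film, HCT) or CSF (hemocytometer, centrifugation), with mouse subinoculation of negative samples.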

[11] = test system: Trypanosoma brucei rhodesiense; assay: Antitrypanosomal activity against Trypanosoma brucei rhodesiense infected in vervet monkey assessed as body weight change at 3 mg/kg, po administered on day 7 post infection for 5 days; format: functional; in short: as §4
[12] = test system: Trypanosoma brucei rhodesiense; assay: Antitrypanosomal activity against Trypanosoma brucei rhodesiense infected in vervet monkey assessed as body weight change at 1 mg/kg, po administered on day 7 post infection for 5 days measured on day 28 post treatment; format: functional; conditions: in the assay text read “day 1 post treatment” for “day 28 post treatment”; in short: as §4
[13] = test system: Trypanosoma brucei rhodesiense; assay: Antitrypanosomal activity against Trypanosoma brucei rhodesiense infected in vervet monkey 520 assessed as time to detect CSF parasitosis at 10 mg/kg, po administered on day 28 post infection for 10 days measured after 7 to 14 days; format: functional; in short: as §1
[14] = test system: Trypanosoma brucei rhodesiense; assay: Antitrypanosomal activity against Trypanosoma brucei rhodesiense infected in vervet monkey 485 assessed as time to detect CSF parasitosis at 1 mg/kg, po administered on day 7 post infection for 5 days measured after 7 to 14 days; format: functional; in short: as §1
[15] = test system: Trypanosoma brucei rhodesiense; assay: Antitrypanosomal activity against Trypanosoma brucei rhodesiense infected in vervet monkey assessed as change in packed cell volume at 10 mg/kg, po administered on day 7 post infection for 5 days; format: functional; in short: as §3
[16] = test system: Trypanosoma brucei rhodesiense; assay: Antitrypanosomal activity against Trypanosoma brucei rhodesiense infected in vervet monkey assessed as body weight change at 3 mg/kg, po administered on day 7 post infection for 5 days measured on day 28 post treatment; format: functional; in short: as §4
[17] = test system: Trypanosoma brucei rhodesiense; assay: Antitrypanosomal activity against Trypanosoma brucei rhodesiense infected in vervet monkey assessed as change in packed cell volume at 10 mg/kg, po administered on day 7 post infection for 5 days measured on day 28 post treatment; format: functional; in short: as §3
[18] = test system: Trypanosoma brucei rhodesiense; assay: Antitrypanosomal activity against Trypanosoma brucei rhodesiense infected in vervet monkey 485 assessed as time to detect parasitemia in wet films of blood at 1 mg/kg, po administered on day 7 post infection for 5 days by hematocrit centrifugation technique; format: functional; in short: as §2
[19] = test system: Trypanosoma brucei rhodesiense; assay: Antitrypanosomal activity against Trypanosoma brucei rhodesiense infected in vervet monkey 471 assessed as time to detect parasitemia at 10 mg/kg, po administered on day 14 post infection for 5 days; format: functional
[20] = test system: Trypanosoma brucei rhodesiense; assay: Antitrypanosomal activity against Trypanosoma brucei rhodesiense infected in vervet monkey 471 assessed as time to detect parasitemia in wet films of blood at 10 mg/kg, po administered on day 14 post infection for 5 days by hematocrit centrifugation technique
[21] = test system: Trypanosoma brucei rhodesiense; assay: Antitrypanosomal activity against Trypanosoma brucei rhodesiense infected in vervet monkey assessed as change in packed cell volume at 10 mg/kg, po administered on day 28 post infection for 10 days measured on day 28 post treatment; format: functional
In short: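 Three vervet monkeys were infected intravenously with T. b. rhodesiense KETRI 2537 and treated in late-stage disease. From day 28 p.i., a drug suspension was given by oral gavage once daily for 10 consecutive days. PCV was reported as % change from the mean preinfection value at day 0 p.t., day 28 p.t. and endpoint. Monitoring continued up to 180 days p.t.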

[22] = test system: Trypanosoma brucei rhodesiense; assay: Antitrypanosomal activity against Trypanosoma brucei rhodesiense infected in vervet monkey 484 assessed as time to detect parasitemia in wet films of blood at 1 mg/kg, po administered on day 7 post infection for 5 days by hematocrit centrifugation technique; format: functional; in short: as §2
[23] = test system: Trypanosoma brucei rhodesiense; assay: Antitrypanosomal activity against Trypanosoma brucei rhodesiense infected in vervet monkey 483 assessed as time to detect CSF parasitosis at 3 mg/kg, po administered on day 7 post infection for 5 days measured after 14 to 21 days by microscopy; format: functional; in short: as §1

Question: With `CONC(=N)c1ccc(-c2ccc(-c3ccc(C(=N)NOC)cc3)o2)cc1` [PAFURAMIDINE] as the compound, how does the Time [1] read?
Answer: 119 days

Question: What about the Time [2] of the same compound?
Answer: 79 days

Question: What about the Time [3] of the same compound?
Answer: inactive

Question: And the Activity [4]?
Answer: -9.4%

Question: And the Activity [5]?
Answer: -8.1%

Question: And the Activity [6]?
Answer: -4.2%

Question: And the Time [7]?
Answer: 42 days

Question: And the Activity [8]?
Answer: 0%

Question: And the Activity [9]?
Answer: -4.3%

Question: And the Time [10]?
Answer: Active

Question: And the Activity [11]?
Answer: -5%

Question: What about the Activity [12] of the same compound?
Answer: -2.1%

Question: And the Time [13]?
Answer: 119 days

Question: And the Time [14]?
Answer: 14 days

Question: And the Activity [15]?
Answer: -5.8%

Question: And the Activity [16]?
Answer: -6.6%

Question: And the Activity [17]?
Answer: -1.6%

Question: And the Time [18]?
Answer: 3 days

Question: What about the Time [19] of the same compound?
Answer: 56 days

Question: And the Time [20]?
Answer: 87 days

Question: What about the Activity [21] of the same compound?
Answer: -9.1%

Question: And the Time [22]?
Answer: 4 days

Question: What about the Time [23] of the same compound?
Answer: 55 days
